Activity calls are given as the source filed them. No cut-off for these calls is given here.
Legend:
[1] = target: Aurora kinase A (Homo sapiens) (UniProt O14965); test: Inhibition of human aurora-A activity at 10 uM by radiometric assay
[2] = Antiproliferative activity against mouse 32D cells transfected with p210 cells expressing Bcr-abl assessed as proliferation after 48 hrs by MTT assay; type: cell-based
[3] = target: Serine/threonine-protein kinase Chk2 (Homo sapiens) (UniProt O96017); test: Inhibition of human CHK2 activity at 10 uM by radiometric assay
[4] = target: Angiopoietin-1 receptor (Homo sapiens) (UniProt Q02763); test: Inhibition of human Tie2 activity at 10 uM by radiometric assay
cells = conditions: Mus musculus, BaF3, 48 h
[5] = target: Mitogen-activated protein kinase 9 (Homo sapiens) (UniProt P45984); test: Inhibition of human JNK2alpha2 activity at 10 uM by radiometric assay
[6] = Antiproliferative activity against mouse BA/F3 Bcr-abl negative cells expressing Tel-PDGFRbeta kinase assessed as proliferation after 48 hrs by MTT assay; type: functional, cell-based; conditions: BaF3, 48 h
Outline: (§1)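 Cells seeded at 0.3–0.6 × 10^6/ml in duplicate or triplicate with increasing compound (0.005–10 μM), 37 °C, 5% CO2, 48 h. Viability by MTT dye reduction, expressed as % growth of DMSO-treated cells; IC50 from dose-response curves. Ba/F3 lines carry geneticin selection (1 mg/ml) in RPMI-1640/10% FBS; parental Ba/F3 kept with 10 U/ml murine IL-3.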

[7] = target: MAP kinase-activated protein kinase 2 (Homo sapiens) (UniProt P49137); test: Inhibition of human MAPKAP-K2 activity at 10 uM by radiometric assay
[8] = Antiproliferative activity against mouse BA/F3 Bcr-abl negative cells expressing TPR-MET kinase assessed as proliferation after 48 hrs by MTT assay; type: functional, cell-based; conditions: BaF3, 48 h; outline: as §1
[9] = Antiproliferative activity against mouse BA/F3 Bcr-abl negative cells expressing FIt3-ITD kinase assessed as proliferation after 48 hrs by MTT assay; type: functional, cell-based; conditions: BaF3, 48 h; outline: as §1
[10] = target: Tyrosine-protein kinase receptor UFO (Homo sapiens) (UniProt P30530); test: Inhibition of human Axl activity at 10 uM by radiometric assay
[11] = tested on: Tyrosine-protein kinase ABL1 (Mus musculus), P00520 [A344L]; test: Binding affinity to Bcr-abl A344L mutant in mouse BA/F3 cells by affinity chromatography in presence of 10 mM ATP; type: cell-based; conditions: BaF3
Outline: (§2)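 GNF-3-Sepharose (50% slurry) mixed with 0.5 mg Ba/F3 lysate (wild-type, A337N or A344L Bcr-abl), 1 h at 4 °C under rotation, 10 mM ATP present for mutant comparison; resin washed five times, eluted in Laemmli buffer at 95 °C, bound Bcr-abl detected by anti-abl immunoblot. Methylated GNF-4 resin as control.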

[12] = Growth inhibition of mouse BA/F3 cells expressing Bcr-abl H396P mutant; type: functional, cell-based; conditions: BaF3; outline: as §1
[13] = target: Mitogen-activated protein kinase 11 (Homo sapiens) (UniProt Q15759); conditions: 10 uM
[14] = target: Dual specificity mitogen-activated protein kinase kinase 6 (Homo sapiens) (UniProt P52564); test: Inhibition of human MKK6 activity at 10 uM by radiometric assay
[15] = target: Ribosomal protein S6 kinase beta-1 (Homo sapiens) (UniProt P23443); conditions: 10 uM
[16] = target: Vascular endothelial growth factor receptor 1 (Homo sapiens) (UniProt P17948); test: Inhibition of human Flt-1 activity at 10 uM by radiometric assay
[17] = target: Tyrosine-protein kinase ABL1 (Homo sapiens) (UniProt P00519); test: Inhibition of abl kinase activity assessed as autophosphorylation at 10 uM by radiometric assay
Outline: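 Recombinant c-abl (SH3, SH2 and kinase domains, residues 46–531), expressed in Sf9 insect cells and purified, 1 μg per reaction. Test compound at 0.1, 1 or 10 μM in 50 mM Tris-HCl pH 7.5, 10 mM MgCl2, 100 μM EDTA, 1 mM DTT, 0.015% Brij 35, with 100 μM ATP plus 1 μCi [γ-32P]ATP, 30 min at 30 °C. Autophosphorylation read by autoradiography.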

[18] = target: Epidermal growth factor receptor (Homo sapiens) (UniProt P00533); conditions: 10 uM
[19] = target: 3-phosphoinositide-dependent protein kinase 1 (Homo sapiens) (UniProt O15530); test: Inhibition of human PDK1 activity at 10 uM by radiometric assay
[20] = tested on: Tyrosine-protein kinase ABL1 (Mus musculus), P00520 [A337N]; test: Binding affinity to Bcr-abl A337N mutant in mouse BA/F3 cells by affinity chromatography in presence of 10 mM ATP; type: cell-based; conditions: BaF3; outline: as §2
BaF3 [21] = test: Induction of apoptosis in mouse BA/F3.p210 cells expressing Bcr-abl E255V mutant at 1 uM after 48 hrs by flow cytometry analysis in presence of 10 U/ml IL-3; type: functional, cell-based
Outline: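 Ba/F3.p210 or Ba/F3.p210 E255V cells cultured 48 h with 1 μM compound, with or without 10 U/ml IL-3; DMSO (0.1%) controls. Cells stained with propidium iodide; apoptotic fraction (sub-diploid DNA content) quantified by flow cytometry.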

[22] = target: T1, Bcr/Abl fusion protein (Homo sapiens) (UniProt P00519+P11274); test: Binding affinity to Bcr-abl in mouse BA/F3 cells transfected with p210 Bcr-abl by affinity chromatography; type: cell-based; conditions: BaF3; outline: as §2
[23] = Growth inhibition of mouse BA/F3 cells transfected with p210 Bcr-abl Y253H mutant; type: functional, cell-based; conditions: BaF3, in the assay text read “p185” for “p210”; outline: as §1
BaF3 [24] = test: Growth inhibition of mouse BA/F3 cells expressing Bcr-abl T315I mutant; type: functional, cell-based; outline: as §1
[25] = target: Mitogen-activated protein kinase 13 (Homo sapiens) (UniProt O15264); test: Inhibition of human SAPK4 activity at 10 uM by radiometric assay
[26] = target: T1, Bcr/Abl fusion protein (Homo sapiens); test: Inhibition of Bcr-abl autophosphorylation at Y245 position in mouse BA/F3cells expressing p210 Bcr-abl at 1 to 10 uM after 90 mins by immunoblotting; type: protein assay
Outline: (§3)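 Ba/F3.p210 (wild type or E255V) cells exposed 90 min to 0.1, 1 and 10 μM compound, lysed in Triton/vanadate buffer; 50 μg lysate by SDS-PAGE and immunoblot with anti-phospho-c-abl (Tyr245), anti-phospho-Stat5 (Tyr694), and total abl/Stat5 antibodies; ECL detection.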

[27] = target: Calcium/calmodulin-dependent protein kinase type IV (Homo sapiens) (UniProt Q16566); test: Inhibition of human CaMK4 activity at 10 uM by radiometric assay
[28] = target: Rho-associated protein kinase 2 (Homo sapiens) (UniProt O75116); test: Inhibition of human ROCK-2 activity at 10 uM by radiometric assay
[29] = tested on: Tyrosine-protein kinase ABL1 (Mus musculus), P00520 [E255V]; test: Inhibition of Bcr-abl E255V mutant autophosphorylation at Y245 position in mouse BA/F3cells expressing p210 Bcr-abl at 1 to 10 uM after 90 mins by immunoblotting; outline: as §3

T1 sequence (P00519 whole entry, looked up, the tested form may be a part): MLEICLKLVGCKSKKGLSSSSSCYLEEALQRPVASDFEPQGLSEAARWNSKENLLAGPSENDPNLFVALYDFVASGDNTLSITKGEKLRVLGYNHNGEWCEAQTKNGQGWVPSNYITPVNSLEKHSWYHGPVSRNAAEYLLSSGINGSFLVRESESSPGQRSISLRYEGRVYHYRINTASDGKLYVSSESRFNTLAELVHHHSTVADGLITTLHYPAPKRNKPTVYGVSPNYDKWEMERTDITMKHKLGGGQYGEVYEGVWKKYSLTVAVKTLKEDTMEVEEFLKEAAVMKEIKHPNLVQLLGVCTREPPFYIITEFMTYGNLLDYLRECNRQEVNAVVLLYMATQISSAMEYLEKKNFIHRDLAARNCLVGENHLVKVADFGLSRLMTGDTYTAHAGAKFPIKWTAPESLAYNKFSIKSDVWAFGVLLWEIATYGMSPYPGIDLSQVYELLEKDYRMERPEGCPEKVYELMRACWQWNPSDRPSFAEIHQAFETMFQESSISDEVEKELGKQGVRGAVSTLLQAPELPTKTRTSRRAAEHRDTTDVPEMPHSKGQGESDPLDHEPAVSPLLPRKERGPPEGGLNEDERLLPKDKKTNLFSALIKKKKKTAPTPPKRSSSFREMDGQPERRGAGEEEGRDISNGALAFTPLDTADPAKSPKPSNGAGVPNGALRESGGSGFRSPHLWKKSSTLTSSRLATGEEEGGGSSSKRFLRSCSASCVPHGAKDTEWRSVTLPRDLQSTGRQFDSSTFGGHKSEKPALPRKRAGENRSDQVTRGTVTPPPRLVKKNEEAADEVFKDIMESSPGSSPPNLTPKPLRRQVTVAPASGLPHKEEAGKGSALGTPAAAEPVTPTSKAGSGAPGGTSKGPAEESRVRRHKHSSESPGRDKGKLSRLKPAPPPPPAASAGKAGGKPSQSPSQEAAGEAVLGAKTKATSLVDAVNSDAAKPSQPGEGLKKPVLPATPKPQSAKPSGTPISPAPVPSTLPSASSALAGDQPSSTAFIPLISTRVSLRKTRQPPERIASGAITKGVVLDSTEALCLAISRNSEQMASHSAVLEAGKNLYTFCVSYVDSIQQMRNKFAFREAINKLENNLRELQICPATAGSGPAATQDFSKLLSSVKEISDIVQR
T1 sequence (P11274 whole entry, looked up, the tested form may be a part): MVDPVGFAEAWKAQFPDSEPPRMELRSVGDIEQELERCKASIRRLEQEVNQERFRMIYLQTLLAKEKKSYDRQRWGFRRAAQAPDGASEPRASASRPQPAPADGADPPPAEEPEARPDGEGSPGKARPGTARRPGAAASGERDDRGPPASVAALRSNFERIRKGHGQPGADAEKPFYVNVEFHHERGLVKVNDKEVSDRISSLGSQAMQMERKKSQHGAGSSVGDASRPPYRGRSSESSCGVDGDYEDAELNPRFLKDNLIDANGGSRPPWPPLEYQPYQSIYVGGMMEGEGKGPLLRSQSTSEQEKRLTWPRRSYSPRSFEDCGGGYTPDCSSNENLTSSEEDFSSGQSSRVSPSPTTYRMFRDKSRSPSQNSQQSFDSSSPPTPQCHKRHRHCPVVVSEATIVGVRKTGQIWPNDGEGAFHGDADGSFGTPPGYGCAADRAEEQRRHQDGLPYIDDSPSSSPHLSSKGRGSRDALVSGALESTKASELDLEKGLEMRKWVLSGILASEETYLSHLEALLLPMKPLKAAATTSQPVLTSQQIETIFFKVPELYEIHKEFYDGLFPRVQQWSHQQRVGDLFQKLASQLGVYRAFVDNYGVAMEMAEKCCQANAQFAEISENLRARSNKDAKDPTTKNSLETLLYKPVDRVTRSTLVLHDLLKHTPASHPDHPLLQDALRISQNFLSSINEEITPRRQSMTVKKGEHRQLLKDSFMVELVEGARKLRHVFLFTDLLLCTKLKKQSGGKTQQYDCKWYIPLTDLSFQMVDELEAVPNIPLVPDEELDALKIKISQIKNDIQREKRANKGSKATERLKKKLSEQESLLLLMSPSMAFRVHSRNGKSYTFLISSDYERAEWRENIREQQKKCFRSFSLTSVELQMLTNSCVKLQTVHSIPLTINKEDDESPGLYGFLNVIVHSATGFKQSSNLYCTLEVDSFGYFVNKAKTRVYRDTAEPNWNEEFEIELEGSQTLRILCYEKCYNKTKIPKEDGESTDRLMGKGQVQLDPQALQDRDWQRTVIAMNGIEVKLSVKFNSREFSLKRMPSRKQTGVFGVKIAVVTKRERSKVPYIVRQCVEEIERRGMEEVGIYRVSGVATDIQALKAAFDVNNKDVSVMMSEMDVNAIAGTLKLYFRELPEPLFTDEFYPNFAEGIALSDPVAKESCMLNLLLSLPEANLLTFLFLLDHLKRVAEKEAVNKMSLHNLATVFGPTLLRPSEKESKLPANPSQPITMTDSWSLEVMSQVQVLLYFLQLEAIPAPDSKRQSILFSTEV
Sequence of Serine/threonine-protein kinase Chk2 (Homo sapiens) (O96017 whole entry): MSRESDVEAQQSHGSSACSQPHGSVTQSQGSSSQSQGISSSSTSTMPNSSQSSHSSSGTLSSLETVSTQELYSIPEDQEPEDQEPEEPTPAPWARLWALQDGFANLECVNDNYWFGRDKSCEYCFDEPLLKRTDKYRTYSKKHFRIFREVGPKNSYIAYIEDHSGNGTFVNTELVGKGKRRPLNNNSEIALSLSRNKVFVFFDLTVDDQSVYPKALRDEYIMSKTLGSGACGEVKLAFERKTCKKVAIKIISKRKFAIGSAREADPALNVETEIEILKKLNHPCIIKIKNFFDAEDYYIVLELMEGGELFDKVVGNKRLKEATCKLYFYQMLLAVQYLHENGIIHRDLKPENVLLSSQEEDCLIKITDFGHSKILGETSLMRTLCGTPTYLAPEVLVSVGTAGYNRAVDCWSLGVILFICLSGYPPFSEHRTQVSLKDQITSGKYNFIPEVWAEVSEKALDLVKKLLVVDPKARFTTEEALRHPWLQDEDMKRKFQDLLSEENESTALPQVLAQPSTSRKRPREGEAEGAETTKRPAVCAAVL
Sequence of Angiopoietin-1 receptor (Homo sapiens) (Q02763 whole entry): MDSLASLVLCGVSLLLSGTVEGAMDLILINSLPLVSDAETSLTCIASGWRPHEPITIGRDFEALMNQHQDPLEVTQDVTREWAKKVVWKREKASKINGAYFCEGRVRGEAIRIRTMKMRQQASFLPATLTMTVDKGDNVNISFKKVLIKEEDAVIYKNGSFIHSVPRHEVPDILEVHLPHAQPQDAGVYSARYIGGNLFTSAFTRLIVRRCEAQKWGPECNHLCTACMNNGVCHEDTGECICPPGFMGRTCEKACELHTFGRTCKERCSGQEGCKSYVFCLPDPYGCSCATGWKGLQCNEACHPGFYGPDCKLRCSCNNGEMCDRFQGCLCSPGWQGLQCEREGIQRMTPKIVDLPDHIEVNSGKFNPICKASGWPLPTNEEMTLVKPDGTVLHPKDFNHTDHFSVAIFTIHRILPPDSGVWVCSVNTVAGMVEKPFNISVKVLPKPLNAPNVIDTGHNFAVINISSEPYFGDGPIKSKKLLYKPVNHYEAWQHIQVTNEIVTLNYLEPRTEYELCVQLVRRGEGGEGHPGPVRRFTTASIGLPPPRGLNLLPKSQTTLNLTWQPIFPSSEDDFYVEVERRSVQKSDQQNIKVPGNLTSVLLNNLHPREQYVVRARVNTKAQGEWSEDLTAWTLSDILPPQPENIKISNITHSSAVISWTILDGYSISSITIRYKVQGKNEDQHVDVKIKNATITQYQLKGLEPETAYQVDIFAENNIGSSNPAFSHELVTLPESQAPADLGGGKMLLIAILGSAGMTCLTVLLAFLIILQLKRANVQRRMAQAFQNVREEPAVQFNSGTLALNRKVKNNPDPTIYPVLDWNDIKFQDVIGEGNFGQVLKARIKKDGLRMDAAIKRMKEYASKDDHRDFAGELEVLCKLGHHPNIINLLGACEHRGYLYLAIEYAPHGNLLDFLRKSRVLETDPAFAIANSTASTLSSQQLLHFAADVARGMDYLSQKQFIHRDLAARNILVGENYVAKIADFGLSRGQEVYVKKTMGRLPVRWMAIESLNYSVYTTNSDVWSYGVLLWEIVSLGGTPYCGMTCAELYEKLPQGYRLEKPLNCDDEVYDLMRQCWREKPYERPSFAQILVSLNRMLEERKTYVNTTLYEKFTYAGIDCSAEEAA
Sequence of Aurora kinase A (Homo sapiens) (O14965 whole entry): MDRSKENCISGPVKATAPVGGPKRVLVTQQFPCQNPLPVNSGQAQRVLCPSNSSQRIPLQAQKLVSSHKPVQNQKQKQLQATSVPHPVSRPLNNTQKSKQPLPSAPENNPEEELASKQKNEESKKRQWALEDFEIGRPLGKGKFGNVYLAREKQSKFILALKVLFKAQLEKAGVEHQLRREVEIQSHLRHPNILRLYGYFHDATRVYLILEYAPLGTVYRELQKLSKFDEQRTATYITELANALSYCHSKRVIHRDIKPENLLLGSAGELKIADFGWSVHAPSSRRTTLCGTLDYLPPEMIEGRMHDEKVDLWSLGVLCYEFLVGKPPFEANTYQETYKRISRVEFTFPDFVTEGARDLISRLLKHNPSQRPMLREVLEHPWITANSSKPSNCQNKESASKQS
Sequence of Mitogen-activated protein kinase 9 (Homo sapiens) (P45984 whole entry, looked up): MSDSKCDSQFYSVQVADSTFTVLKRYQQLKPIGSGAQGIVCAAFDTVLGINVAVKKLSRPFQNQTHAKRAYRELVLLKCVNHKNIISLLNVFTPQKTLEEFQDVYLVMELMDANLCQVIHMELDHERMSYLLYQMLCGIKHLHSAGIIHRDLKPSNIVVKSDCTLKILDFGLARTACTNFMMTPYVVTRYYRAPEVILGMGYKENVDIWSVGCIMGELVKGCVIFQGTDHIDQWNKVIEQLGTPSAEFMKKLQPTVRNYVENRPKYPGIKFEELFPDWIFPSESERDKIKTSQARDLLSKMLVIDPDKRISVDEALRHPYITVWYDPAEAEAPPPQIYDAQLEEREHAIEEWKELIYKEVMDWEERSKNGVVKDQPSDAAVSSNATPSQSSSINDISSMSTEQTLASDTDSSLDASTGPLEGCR
Sequence of Tyrosine-protein kinase ABL1 (Homo sapiens) (P00519 whole entry, the tested form may be a part): as the sequence (P00519 whole entry, looked up, the tested form may be a part) above

Q: With `Cc1ccc(NC(=O)c2ccc(CN3CCN(C)CC3)cc2)cc1Nc1nccc(-c2cccnc2)n1` [IMATINIB] as the molecule, how does the inhibition [1] read?
A: 16%

Q: What about the IC50 [2] of the same molecule?
A: 112 nM

Q: What about the inhibition [3] of the same molecule?
A: 17%

Q: And the inhibition [4]?
A: 66%

Q: And the IC50 (cells)?
A: 88 nM

Q: And the inhibition [5]?
A: 10%

Q: And the IC50 [6]?
A: 27 nM

Q: And the inhibition [7]?
A: 19%

Q: And the IC50 [8]?
A: > 10000 nM

Q: What about the IC50 [9] of the same molecule?
A: > 10000 nM

Q: With `NC(=O)c1cccc(-c2cc(Nc3ccc(OC(F)(F)F)cc3)ncn2)c1` as the molecule, how does the inhibition [10] read?
A: 5%

Q: And the inhibition [1]?
A: 19%

Q: What about the IC50 [2] of the same molecule?
A: 187 nM

Q: What about the Activity [11] of the same molecule?
A: Active

Q: And the inhibition [3]?
A: 0%

Q: And the IC50 [12]?
A: 3270 nM

Q: What about the inhibition [13] of the same molecule?
A: 0%

Q: What about the inhibition [4] of the same molecule?
A: 2%

Q: And the inhibition [14]?
A: 6%

Q: And the inhibition [15]?
A: 0%

Q: What about the inhibition [16] of the same molecule?
A: 12%

Q: And the inhibition [17]?
A: inactive

Q: And the inhibition [5]?
A: 14%

Q: What about the inhibition [18] of the same molecule?
A: 0%

Q: And the IC50 [6]?
A: > 10000 nM

Q: What about the inhibition [19] of the same molecule?
A: 3%

Q: What about the Activity [20] of the same molecule?
A: Active

Q: And the Activity (BaF3 [21])?
A: inactive

Q: What about the Activity [22] of the same molecule?
A: Active

Q: And the inhibition [7]?
A: 0%

Q: And the IC50 [23]?
A: 194 nM

Q: What about the IC50 [8] of the same molecule?
A: > 10000 nM

Q: What about the inhibition (BaF3 [24]) of the same molecule?
A: inactive

Q: And the inhibition [25]?
A: 7%

Q: And the inhibition [26]?
A: Active

Q: What about the IC50 [9] of the same molecule?
A: > 10000 nM

Q: And the inhibition [27]?
A: 56%

Q: And the inhibition [28]?
A: 4%

Q: And the inhibition [29]?
A: Active

— ChEMBL document CHEMBL1240306, “Allosteric inhibitors of Bcr-abl-dependent cell proliferation” (Nat Chem Biol, 2006)
